# In PMC4091685 (Cancer chemotherapy and pharmacology, 2014):
# Where two headings read alike, the source gives them in different places.
# Assays:
# [1] = MTD following a single i.v. injection in rats; details: Sprague Dawley, rat, in vivo, iv
# [2] = system: MV4–11 human AML cell line; test: In vitro cytotoxic activity, Alamar Blue viability assay; type: cell-based
# [3] = 7-day repeat dose i.v. rat toxicology comparison study; details: both, Sprague-Dawley, rat, in vivo, iv
# Sprague-Dawley rats [4] = test: as above; details: MRx102 3.0 mg/kg/day or triptolide 0.3 mg/kg/day i.v.
# [5] = rat, in vivo
# [6] = beagle, dog, in vivo
# in vivo = details: rat
# [7] = system: AML patient cells (bulk, CD34+, CD34+CD38−, CD34+CD38+); test: Apoptosis; type: cell-based; details: Homo sapiens, 24 h
# Method in brief: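 Fresh peripheral blood came from AML patients with blasts of 95% or higher. Mononuclear cells were isolated on Ficoll-Hypaque and cultured in RPMI 1640 with 10% heat-inactivated FCS, 2mM glutamine and penicillin/streptomycin, on murine MS-5 stromal cells. Cells were stained for CD45, CD34, CD38 and annexin V Cy5, with leukemic cells gated as CD45+. Flow cytometry gave % annexin V+ cells, and EC50 was derived across test compound concentrations. Representative of two patients' samples.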
# Sprague-Dawley rats [8] = details: rat, in vivo, iv
# [9] = system: AML patient cells (bulk, CD34+, CD34+CD38−, CD34+CD38+); test: Viable cell count in AML patients' samples, flow cytometry; type: cell-based; details: Homo sapiens, 24 h
# Method in brief: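 AML patient peripheral blood (blasts 95% or higher) was Ficoll-Hypaque purified and cultured in RPMI 1640 with 10% heat-inactivated FCS, 2mM glutamine and penicillin/streptomycin, cocultured with murine MS-5 stromal cells. Leukemic cells were gated CD45+ and subdivided by CD34/CD38. Viable counts came from CountBright beads on annexin V/7-AAD-negative events by flow cytometry. EC50 was derived across test compound concentrations. Representative of two patients' samples.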
# [10] = female, Sprague Dawley, iv, 0.05 mg/kg/day
# [11] = female, Sprague Dawley, iv, 0.15 mg/kg/day
# [12] = female, Sprague-Dawley, iv, 3 mg/kg/day
# [13] = male, Sprague Dawley, iv, 0.05 mg/kg/day
# [14] = male, Sprague Dawley, iv, 0.15 mg/kg/day
# [15] = male, Sprague Dawley, iv, 0.3 mg/kg/day
# [16] = male, Sprague Dawley, iv, 0.5 mg/kg/day
# [17] = male, Sprague Dawley, iv, 1.5 mg/kg/day
# [18] = male, Sprague Dawley, iv, 3 mg/kg/day
# [19] = male, Sprague-Dawley, iv, 1.5 mg/kg/day
# [20] = male, Sprague-Dawley, iv, 3 mg/kg/day
# [21] = female, Sprague Dawley, iv, 0.3 mg/kg/day
compound,measurement,setting,value
CC(C)[C@]12O[C@H]1[C@@H]1O[C@]13[C@]1(O[C@H]1C[C@H]1C4=C(CC[C@@]13C)C(=O)OC4)[C@@H]2O [Triptolide],MTD,[1]; female,0.317 mg/kg
same,MTD,[1]; male,0.63 mg/kg
same,IC50,"[2]; MV4-11, 24 h",24.1 nM
same,IC50,"[2]; MV4-11, 48 h",7.29 nM
same,IC50,"[2]; MV4-11, 72 h",5.6 nM
same,NOAEL at 7 days,[3],0.05 to 0.15 mg/kg
same,survival of high-dose females,Sprague-Dawley rats [4],euthanized prior to Day 7
same,"T1/2,e of triptolide after MRx102 injection relative to after triptolide",[5]; Sprague-Dawley,over 7 fold
same,"T1/2,e range",[5]; Sprague-Dawley,51 to 222 min
same,AUC0-inf Median,"[5]; both, Sprague Dawley, iv",29.69 ng·h/mL
same,Cmax Median,"[5]; both, Sprague Dawley, iv",23.8 ng/mL
same,Cmax range,"[5]; both, Sprague Dawley, iv",7.83 to 41.1 ng/mL
same,"T1/2,e Median","[5]; both, Sprague Dawley, iv",96 min
same,"T1/2,e range","[5]; both, Sprague Dawley, iv",51 to 786 min
same,AUC0-inf,[5]; [10],8.14 ng·h/mL
same,Cl,[5]; [10],6.1 L/h
same,Cmax,[5]; [10],11.0 ng/mL
same,Vz,[5]; [10],2.2 L
same,AUC0-inf,[5]; [11],36.82 ng·h/mL
same,Cl,[5]; [11],4.1 L/h
same,Cmax,[5]; [11],48.6 ng/mL
same,Vz,[5]; [11],1.3 L
same,Cmax range,"[5]; female, Sprague-Dawley, iv, 3 mg/kg",11.8 to 41.1 ng/mL
same,Cmax,[5]; [12],41.1 ng/mL
same,Tmax,[5]; [12],60 min
same,"T1/2,e",[5]; [13],10.2 min
same,Vz,[5]; [13],0.2 L
same,AUC0-inf,[5]; [14],37.95 ng·h/mL
same,C0,[5]; [14],130 ng/mL
same,Cl,[5]; [14],4.0 L/h
same,Cmax,[5]; [14],49.7 ng/mL
same,"T1/2,e",[5]; [14],12.6 min
same,Vz,[5]; [14],1.2 L
same,AUC0-inf,[5]; [15],75.92 ng·h/mL
same,C0,[5]; [15],273 ng/mL
same,Cl,[5]; [15],4.0 L/h
same,"T1/2,e",[5]; [15],14.4 min
same,AUC0-inf,[5]; [16],15.97 ng·h/mL
same,"T1/2,e",[5]; [16],51 min
same,AUC0-inf,[5]; [17],164.8 ng·h/mL
same,Cmax,[5]; [17],9.17 ng/mL
same,"T1/2,e",[5]; [17],786 min
same,Tmax,[5]; [17],30 min
same,AUC0-inf,[5]; [18],66.12 ng·h/mL
same,Cmax,[5]; [18],16.0 ng/mL
same,"T1/2,e",[5]; [18],222 min
same,AUC0-inf,[5]; [19],12.66 ng·h/mL
same,Cmax,[5]; [19],7.83 ng/mL
same,"T1/2,e",[5]; [19],66 min
same,Cmax range,"[5]; male, Sprague-Dawley, iv, 3 mg/kg",7.83 to 32.5 ng/mL
same,AUC0-inf,[5]; [20],269.69 ng·h/mL
same,Cmax,[5]; [20],17.7 ng/mL
same,"T1/2,e",[5]; [20],84 min
same,accumulation index,[5],less than unity
same,AUC0–24hr Median,[6]; iv,34.83 ng·h/mL
same,AUC0–24hr Range,[6]; iv,1.50 to 212.0 ng·h/mL
same,Cmax Median,[6]; iv,3.44 ng/mL
same,Cmax range,[6]; iv,2.0 to 49.0 ng/mL
same,Cmax range,[6]; female,2.0 to 21.1 ng/mL
same,Cmax range,[6]; male,2.22 to 49.0 ng/mL
same,AUC0–24hr,"[6]; male, iv, 0.1 mg/kg/day",25.53 ng·h/mL
same,Cmax,"[6]; male, iv, 0.1 mg/kg/day",2.22 ng/mL
same,Tmax,"[6]; male, iv, 0.1 mg/kg/day",120 min
same,clearance,"in vivo; Sprague-Dawley, Cl range",15.5 to 102 mL/min
same,Vd,"in vivo; Sprague-Dawley, Vz range",0.2 to 2.2 L
same,AUC0-inf,"in vivo; both, Sprague Dawley, iv, AUC0-inf Median",51.4 ng·h/mL
same,Cmax,"in vivo; both, Sprague Dawley, iv, Cmax Median",59 ng/mL
same,Cmax,"in vivo; both, Sprague Dawley, iv, Cmax Range",11 to 189 ng/mL
same,half-life,"in vivo; both, Sprague Dawley, iv, T1/2,e Median",13.2 min
same,half-life,"in vivo; both, Sprague Dawley, iv, T1/2,e Range",9 to 23.4 min
same,Tmax,in vivo; [10],15 min
same,AUC0-inf,"in vivo; female, Sprague Dawley, iv, 0.05 mg/kg/day, AUC0-inf",12.5 ng·h/mL
same,clearance,"in vivo; female, Sprague Dawley, iv, 0.05 mg/kg/day, Cl",66.7 mL/min
same,Cmax,"in vivo; female, Sprague Dawley, iv, 0.05 mg/kg/day, Cmax",15.4 ng/mL
same,half-life,"in vivo; female, Sprague Dawley, iv, 0.05 mg/kg/day, T1/2,e",15 min
same,Vd,"in vivo; female, Sprague Dawley, iv, 0.05 mg/kg/day, Vz",1.4 L
same,Tmax,in vivo; [11],15 min
same,AUC0-inf,"in vivo; female, Sprague Dawley, iv, 0.15 mg/kg/day, AUC0-inf",72.1 ng·h/mL
same,clearance,"in vivo; female, Sprague Dawley, iv, 0.15 mg/kg/day, Cl",35 mL/min
same,Cmax,"in vivo; female, Sprague Dawley, iv, 0.15 mg/kg/day, Cmax",74.6 ng/mL
same,half-life,"in vivo; female, Sprague Dawley, iv, 0.15 mg/kg/day, T1/2,e",19.8 min
same,Vd,"in vivo; female, Sprague Dawley, iv, 0.15 mg/kg/day, Vz",1 L
same,Tmax,in vivo; [21],15 min
same,AUC0-inf,"in vivo; female, Sprague Dawley, iv, 0.3 mg/kg/day, AUC0-inf",162 ng·h/mL
same,C0,in vivo; [21],436 ng/mL
same,clearance,"in vivo; female, Sprague Dawley, iv, 0.3 mg/kg/day, Cl",31.7 mL/min
same,Cmax,"in vivo; female, Sprague Dawley, iv, 0.3 mg/kg/day, Cmax",189 ng/mL
same,half-life,"in vivo; female, Sprague Dawley, iv, 0.3 mg/kg/day, T1/2,e",23.4 min
same,Vd,"in vivo; female, Sprague Dawley, iv, 0.3 mg/kg/day, Vz",1 L
same,Cmax,"in vivo; female, Sprague-Dawley, iv, 0.3 mg/kg, Cmax range",11 to 189 ng/mL
same,Tmax,in vivo; [13],15 min
same,half-life,"in vivo; male, Sprague Dawley, iv, 0.05 mg/kg/day, T1/2,e",9 min
same,Tmax,in vivo; [14],15 min
same,C0,in vivo; [14],234 ng/mL
same,clearance,"in vivo; male, Sprague Dawley, iv, 0.15 mg/kg/day, Cl",48.3 mL/min
same,Cmax,"in vivo; male, Sprague Dawley, iv, 0.15 mg/kg/day, Cmax",59 ng/mL
same,half-life,"in vivo; male, Sprague Dawley, iv, 0.15 mg/kg/day, T1/2,e",11.4 min
same,Vd,"in vivo; male, Sprague Dawley, iv, 0.15 mg/kg/day, Vz",0.8 L
same,Tmax,in vivo; [15],15 min
same,AUC0-inf,"in vivo; male, Sprague Dawley, iv, 0.3 mg/kg/day, AUC0-inf",101 ng·h/mL
same,C0,in vivo; [15],383 ng/mL
same,clearance,"in vivo; male, Sprague Dawley, iv, 0.3 mg/kg/day, Cl",50 mL/min
same,Cmax,"in vivo; male, Sprague Dawley, iv, 0.3 mg/kg/day, Cmax",130 ng/mL
same,half-life,"in vivo; male, Sprague Dawley, iv, 0.3 mg/kg/day, T1/2,e",10.8 min
same,Vd,"in vivo; male, Sprague Dawley, iv, 0.3 mg/kg/day, Vz",0.8 L
same,Cmax,"in vivo; male, Sprague-Dawley, iv, 0.3 mg/kg, Cmax range",18.2 to 130 ng/mL
same,EC50,"[7]; read-out: EC50 - Annexin V +, 24 h, + MS-5, Bulk",2.34 nM
same,EC50,"[7]; read-out: EC50 - Annexin V +, 24 h, + MS-5, CD34+",2.35 nM
same,EC50,"[7]; read-out: EC50 - Annexin V +, 24 h, + MS-5, CD34+38+",2.3 nM
same,EC50,"[7]; read-out: EC50 - Annexin V +, 24 h, + MS-5, CD34+38−",2.37 nM
same,EC50,"[7]; read-out: EC50 - Annexin V +, 24 h, Alone, Bulk",2.13 nM
same,EC50,"[7]; read-out: EC50 - Annexin V +, 24 h, Alone, CD34+",2.13 nM
same,EC50,"[7]; read-out: EC50 - Annexin V +, 24 h, Alone, CD34+38+",2.09 nM
same,EC50,"[7]; read-out: EC50 - Annexin V +, 24 h, Alone, CD34+38−",2.14 nM
same,"histopathology, females",Sprague-Dawley rats [8],no microscopic effect
same,"histopathology, males",Sprague-Dawley rats [8],intraluminal cellular debris in the epididymis
same,reticulocytes,Sprague-Dawley rats [8],decreased reticulocytes
same,EC50,"[9]; read-out: EC50 -Cell Count, 24 h, + MS-5, Bulk",2.33 nM
same,EC50,"[9]; read-out: EC50 -Cell Count, 24 h, + MS-5, CD34+",2.38 nM
same,EC50,"[9]; read-out: EC50 -Cell Count, 24 h, + MS-5, CD34+38+",2.62 nM
same,EC50,"[9]; read-out: EC50 -Cell Count, 24 h, + MS-5, CD34+38−",2.3 nM
same,EC50,"[9]; read-out: EC50 -Cell Count, 24 h, Alone, Bulk",2.19 nM
same,EC50,"[9]; read-out: EC50 -Cell Count, 24 h, Alone, CD34+",2.15 nM
same,EC50,"[9]; read-out: EC50 -Cell Count, 24 h, Alone, CD34+38+",2.13 nM
same,EC50,"[9]; read-out: EC50 -Cell Count, 24 h, Alone, CD34+38−",2.13 nM
